According to ChEMBL document CHEMBL3612040, “Discovery of Selective Small Molecule Inhibitors of Monoacylglycerol Acyltransferase 3” (J Med Chem, 2015):
The source made the active and inactive calls. No cut-off for these calls is given here.

How the values were obtained:
CYP2C9 = CYP2C9 (Homo sapiens, UniProt P11712); assay: Inhibition of CYP2C9 (unknown origin) at 3 uM; type: ADME
[1] = Lipophilicity, logD of the compound at pH 7.4; type: physicochemical; settings: buffer
Method in brief: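 Shake-flask octanol:water partition at pH 7.4, with MS analysis of samples.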

[2] = target: T1, Diacylglycerol O-acyltransferase 1 (Homo sapiens, UniProt O75907); assay: Inhibition of DGAT1 (unknown origin) assessed as effect on incorporation of [1-14C]decanoyl moiety into TG using [1-14C]decanoyl-CoA and 1,2-didecanoyl-sn-glycerol as substrates
T1 sequence (O75907 whole entry): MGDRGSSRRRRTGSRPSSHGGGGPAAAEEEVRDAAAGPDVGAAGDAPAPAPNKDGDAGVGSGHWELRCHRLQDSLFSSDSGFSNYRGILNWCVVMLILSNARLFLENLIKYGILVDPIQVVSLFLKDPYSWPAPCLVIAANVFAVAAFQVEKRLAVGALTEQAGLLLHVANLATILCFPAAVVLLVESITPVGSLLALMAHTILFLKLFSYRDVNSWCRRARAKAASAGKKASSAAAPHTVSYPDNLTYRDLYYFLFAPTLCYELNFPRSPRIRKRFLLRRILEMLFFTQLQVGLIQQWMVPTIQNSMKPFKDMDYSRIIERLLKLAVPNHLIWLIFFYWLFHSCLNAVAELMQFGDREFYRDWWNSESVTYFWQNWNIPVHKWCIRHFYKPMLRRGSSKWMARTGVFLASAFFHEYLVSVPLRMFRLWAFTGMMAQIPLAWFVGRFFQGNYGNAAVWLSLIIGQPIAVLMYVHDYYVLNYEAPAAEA

CYP2C8 = target: T2, CYP2C8 (Homo sapiens, UniProt P10632); assay: Inhibition of CYP2C8 (unknown origin) at 3 uM; type: ADME
T2 sequence (P10632 whole entry): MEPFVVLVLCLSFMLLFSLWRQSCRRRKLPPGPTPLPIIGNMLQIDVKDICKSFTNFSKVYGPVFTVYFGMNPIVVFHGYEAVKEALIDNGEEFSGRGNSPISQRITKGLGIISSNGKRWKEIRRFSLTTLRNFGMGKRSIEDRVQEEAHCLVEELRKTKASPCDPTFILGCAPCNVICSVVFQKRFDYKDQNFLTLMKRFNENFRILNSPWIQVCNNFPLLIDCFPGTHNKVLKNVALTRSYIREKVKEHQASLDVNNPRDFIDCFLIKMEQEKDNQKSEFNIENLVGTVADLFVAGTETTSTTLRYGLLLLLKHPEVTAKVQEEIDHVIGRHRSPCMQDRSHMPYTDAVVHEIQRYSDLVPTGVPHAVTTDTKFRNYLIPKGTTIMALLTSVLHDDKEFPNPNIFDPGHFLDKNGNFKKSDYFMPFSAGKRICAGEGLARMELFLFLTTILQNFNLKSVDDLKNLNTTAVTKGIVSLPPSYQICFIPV

[3] = target: T3, Diacylglycerol O-acyltransferase 2 (Homo sapiens, UniProt Q96PD7); assay: Inhibition of DGAT2 (unknown origin) using [1-14C]decanoyl-CoA and didecanoyl-sn-glycerol substrates incubated for 40 mins
T3 sequence (Q96PD7 whole entry): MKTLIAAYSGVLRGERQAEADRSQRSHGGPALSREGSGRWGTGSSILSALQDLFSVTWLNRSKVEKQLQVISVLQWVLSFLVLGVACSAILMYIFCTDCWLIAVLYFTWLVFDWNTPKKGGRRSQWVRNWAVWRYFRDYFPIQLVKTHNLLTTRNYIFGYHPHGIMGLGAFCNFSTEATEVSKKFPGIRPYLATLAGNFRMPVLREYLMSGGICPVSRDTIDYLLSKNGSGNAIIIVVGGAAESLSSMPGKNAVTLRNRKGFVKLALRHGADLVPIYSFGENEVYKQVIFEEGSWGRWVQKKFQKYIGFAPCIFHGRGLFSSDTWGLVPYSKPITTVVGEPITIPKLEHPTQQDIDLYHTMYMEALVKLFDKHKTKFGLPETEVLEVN
Method in brief: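 DGAT2 membrane fraction (0.01 mg/mL) in 100 mM Hepes-NaOH pH 7.4, 20 mM MgCl2, 200 nM MAFP. Compound first held 20 min with 0.04% fatty-acid-free BSA, then preincubated 120 min at RT with enzyme. Started with 30 µM [1-14C]decanoyl-CoA and 125 µM 1,2-didecanoyl-sn-glycerol; ran 40 min at RT, acid-stopped. Labelled TAG read by scintillation after phase partitioning.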

[4] = Apparent permeability in RRCK cells; type: ADME, cell-based, Canis lupus familiaris, MDCKII-LE; settings: dog, MDCK
[5] = Intrinsic clearance in human liver microsomes; type: ADME; settings: read-out: CLH
HepG2 = assay: Toxicity in human HepG2 cells up to 300 uM incubated for 72 hrs; type: cell-based; settings: hepg2, 72 h
Method in brief: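 HepG2 cells incubated with compound up to 300 µM for 72 hours.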

Mus musculus [6] = assay: Effect on incorporation of glycerol-d8 into triolein in wild type mouse by measuring atom percent excess at 200 mg/kg, po dosed 1 hr before of 100 mg/kg, iv glycerol-d8 and measured 30 mins post glycerol-d8 dosing and co-treated with 30 mg/kg for DGAT1 inhibitor-12 and 10 mg/kg for DGAT2 inhibitor-13 by LC-MS method; type: functional, organism-based
Method in brief: (§1)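 Fed mice (wild type or human MOGAT3 transgenic) were studied between 8 AM and 12 PM. Inhibitors were given orally in 0.5% methyl cellulose in saline. After 1 h, D8-glycerol (10 mg/mL in saline) was injected into the tail vein. Blood was taken into EDTA 30 min later and plasma lipids extracted. D5-glycerol in triolein (18:1/18:1/18:1) was measured by LC/MS as atom percent excess, mean ± SE.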

Cytochrome P450 3A4 = Cytochrome P450 3A4 (Homo sapiens, UniProt P08684); assay: Inhibition of human CYP3A4; type: ADME
Chain of Cytochrome P450 3A4 (P08684 whole entry): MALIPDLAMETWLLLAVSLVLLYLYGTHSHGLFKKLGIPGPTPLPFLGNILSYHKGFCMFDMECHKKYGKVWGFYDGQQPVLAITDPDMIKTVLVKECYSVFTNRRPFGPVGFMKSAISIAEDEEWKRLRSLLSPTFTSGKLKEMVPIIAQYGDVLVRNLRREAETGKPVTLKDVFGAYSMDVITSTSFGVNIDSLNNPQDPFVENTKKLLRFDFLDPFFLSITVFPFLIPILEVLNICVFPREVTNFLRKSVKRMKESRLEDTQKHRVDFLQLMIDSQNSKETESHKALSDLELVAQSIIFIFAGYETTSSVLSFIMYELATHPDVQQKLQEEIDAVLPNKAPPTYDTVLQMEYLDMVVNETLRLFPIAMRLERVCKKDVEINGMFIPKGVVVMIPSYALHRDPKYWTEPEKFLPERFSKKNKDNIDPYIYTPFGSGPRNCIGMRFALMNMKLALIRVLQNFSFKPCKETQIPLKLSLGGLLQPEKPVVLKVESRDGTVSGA

Mus musculus [7] = assay: (§2) In-vivo inhibition of MGAT3-mediated TAG synthesis in human MGAT3 transgenic mouse assessed as reduction in incorporation of glycerol-d8 in to triolein expressed as atom percent excess at 200 mg/kg, po dosed 1 hr before of 100 mg/kg, iv glycerol-d8 and measured 30 mins post glycerol-d8 dosing by LC-MS method; type: functional, organism-based
Method in brief: (§3)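 Fed mice (wild type or human MOGAT3 transgenic), studied 8 AM–12 PM. Oral dosing in 0.5% methyl cellulose in saline, alone or with DGAT1 inhibitor (30 mg/kg) and DGAT2 inhibitor (10 mg/kg). After 1 h, 100 mg/kg uniformly labelled D8-glycerol (10 mg/mL in saline) given by tail vein. EDTA plasma taken 30 min later; D5-glycerol enrichment in triolein (18:1/18:1/18:1) measured by LC/MS, reported as mean atom percent excess ± SE.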

[8] = Cmax in mouse at 5 mg/kg, po; type: ADME, organism-based; design: dose 5 mg/kg, route oral; settings: in vivo
[9] = AUClast in mouse at 5 mg/kg, po; type: ADME, organism-based; design: dose 5 mg/kg, route oral, time 0 - last; settings: in vivo
Cytochrome P450 2D6 = Cytochrome P450 2D6 (Homo sapiens, UniProt P10635); assay: Inhibition of human CYP2D6; type: ADME
Chain of Cytochrome P450 2D6 (P10635 whole entry): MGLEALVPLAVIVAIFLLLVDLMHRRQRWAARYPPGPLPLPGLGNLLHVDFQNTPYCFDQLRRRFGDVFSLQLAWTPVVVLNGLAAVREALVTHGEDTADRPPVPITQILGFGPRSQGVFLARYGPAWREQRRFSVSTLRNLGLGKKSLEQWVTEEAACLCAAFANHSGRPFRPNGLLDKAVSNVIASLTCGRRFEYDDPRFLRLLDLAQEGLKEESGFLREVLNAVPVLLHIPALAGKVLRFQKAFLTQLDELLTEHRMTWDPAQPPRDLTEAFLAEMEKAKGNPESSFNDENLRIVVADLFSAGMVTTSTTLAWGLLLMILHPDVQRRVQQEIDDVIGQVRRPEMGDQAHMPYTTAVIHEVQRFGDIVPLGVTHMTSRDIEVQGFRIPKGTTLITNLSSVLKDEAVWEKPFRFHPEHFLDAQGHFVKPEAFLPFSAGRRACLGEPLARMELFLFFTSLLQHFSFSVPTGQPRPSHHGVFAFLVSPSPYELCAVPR

Cytochrome P450 2C8 = target: T4, Cytochrome P450 2C8 (Homo sapiens, UniProt P10632); assay: Inhibition of human CYP2C8; type: ADME
T4 sequence (P10632 whole entry): T2 sequence (P10632 whole entry)

[10] = Oral bioavailability in mouse at 5 mg/kg; type: ADME, organism-based; settings: in vivo
[11] = target: T5, Peroxisome proliferator-activated receptor gamma (Homo sapiens, UniProt P37231); assay: Inhibition of PPARgamma (unknown origin)
T5 sequence (P37231 whole entry): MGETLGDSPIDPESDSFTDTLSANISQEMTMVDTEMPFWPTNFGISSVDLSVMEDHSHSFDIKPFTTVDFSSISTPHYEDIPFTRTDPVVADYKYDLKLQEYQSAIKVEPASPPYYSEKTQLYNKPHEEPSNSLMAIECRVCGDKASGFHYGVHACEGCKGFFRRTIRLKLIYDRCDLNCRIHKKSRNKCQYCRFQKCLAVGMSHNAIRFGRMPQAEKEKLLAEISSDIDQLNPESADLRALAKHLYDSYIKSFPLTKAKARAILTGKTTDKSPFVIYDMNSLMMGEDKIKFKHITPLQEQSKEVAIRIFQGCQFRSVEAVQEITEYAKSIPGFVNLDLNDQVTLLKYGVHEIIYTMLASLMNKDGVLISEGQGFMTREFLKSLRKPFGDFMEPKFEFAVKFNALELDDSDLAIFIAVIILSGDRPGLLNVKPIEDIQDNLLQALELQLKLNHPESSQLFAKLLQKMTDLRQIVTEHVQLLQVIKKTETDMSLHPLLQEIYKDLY

[12] = Half life in mouse at 1 mg/kg, iv; type: ADME, organism-based; settings: in vivo
Method in brief: (§4)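 Single 1 mg/kg intravenous dose in mice; systemic clearance, volume of distribution and effective half-life derived from plasma pharmacokinetics.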

[13] = Systemic clearance in mouse at 1 mg/kg, iv; type: ADME, organism-based; settings: in vivo; method in brief: as §4
[14] = target: Voltage-gated inwardly rectifying potassium channel KCNH2 (Homo sapiens, UniProt Q12809); assay: Inhibition of human ERG
Chain of Voltage-gated inwardly rectifying potassium channel KCNH2 (Q12809 whole entry): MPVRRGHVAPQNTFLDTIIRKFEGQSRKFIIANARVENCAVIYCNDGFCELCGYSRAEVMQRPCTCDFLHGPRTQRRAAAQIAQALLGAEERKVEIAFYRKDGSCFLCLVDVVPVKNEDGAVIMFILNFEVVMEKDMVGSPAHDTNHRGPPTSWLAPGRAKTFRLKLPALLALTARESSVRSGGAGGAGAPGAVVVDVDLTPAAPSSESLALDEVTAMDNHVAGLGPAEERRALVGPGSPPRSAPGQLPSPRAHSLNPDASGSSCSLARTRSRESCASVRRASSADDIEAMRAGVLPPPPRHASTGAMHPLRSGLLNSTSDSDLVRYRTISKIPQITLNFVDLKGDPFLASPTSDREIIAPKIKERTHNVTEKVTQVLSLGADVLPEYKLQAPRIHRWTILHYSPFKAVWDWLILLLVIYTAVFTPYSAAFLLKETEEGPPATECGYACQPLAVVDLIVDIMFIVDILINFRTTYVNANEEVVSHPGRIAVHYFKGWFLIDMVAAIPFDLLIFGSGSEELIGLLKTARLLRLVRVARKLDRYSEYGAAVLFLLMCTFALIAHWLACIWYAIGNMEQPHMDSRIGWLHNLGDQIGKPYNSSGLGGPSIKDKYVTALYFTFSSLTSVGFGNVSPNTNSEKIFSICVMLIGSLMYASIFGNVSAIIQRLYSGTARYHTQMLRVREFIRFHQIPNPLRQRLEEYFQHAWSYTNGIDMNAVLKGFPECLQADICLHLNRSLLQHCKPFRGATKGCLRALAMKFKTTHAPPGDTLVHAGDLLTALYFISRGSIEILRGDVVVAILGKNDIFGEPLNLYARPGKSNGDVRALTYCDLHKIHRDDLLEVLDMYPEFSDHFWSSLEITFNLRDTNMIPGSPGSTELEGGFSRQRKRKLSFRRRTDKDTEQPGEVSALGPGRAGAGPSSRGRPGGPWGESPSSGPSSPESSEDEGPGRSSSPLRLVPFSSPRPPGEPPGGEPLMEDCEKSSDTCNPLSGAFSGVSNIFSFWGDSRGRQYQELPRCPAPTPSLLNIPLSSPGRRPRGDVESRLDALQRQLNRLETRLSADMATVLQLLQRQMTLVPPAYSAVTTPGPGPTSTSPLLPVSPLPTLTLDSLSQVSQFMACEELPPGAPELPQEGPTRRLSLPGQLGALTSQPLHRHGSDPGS

Cytochrome P450 2C9 [15] = target: T6, Cytochrome P450 2C9 (Homo sapiens, UniProt P11712); assay: Inhibition of human CYP2C9; type: ADME
T6 sequence (P11712 whole entry): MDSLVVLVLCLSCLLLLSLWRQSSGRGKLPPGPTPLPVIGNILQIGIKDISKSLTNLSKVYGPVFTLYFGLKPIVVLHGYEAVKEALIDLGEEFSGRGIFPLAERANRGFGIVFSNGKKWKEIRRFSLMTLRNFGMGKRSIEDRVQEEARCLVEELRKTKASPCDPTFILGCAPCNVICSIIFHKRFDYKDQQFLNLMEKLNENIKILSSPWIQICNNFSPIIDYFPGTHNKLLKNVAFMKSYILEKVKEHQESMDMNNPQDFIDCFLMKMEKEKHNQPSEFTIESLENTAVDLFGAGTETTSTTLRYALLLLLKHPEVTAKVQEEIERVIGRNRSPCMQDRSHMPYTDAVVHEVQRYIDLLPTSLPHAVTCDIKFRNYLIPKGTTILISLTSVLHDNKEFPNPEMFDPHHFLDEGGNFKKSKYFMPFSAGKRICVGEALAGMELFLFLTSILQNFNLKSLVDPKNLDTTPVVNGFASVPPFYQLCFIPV

[16] = Volume of distribution in mouse at 1 mg/kg, iv; type: ADME, organism-based; settings: in vivo; method in brief: as §4
Salmonella typhimurium = assay: Genotoxicity in Salmonella typhimurium by Amest test; type: toxicity, organism-based; settings: salmonella enterica subsp. enterica serovar typhimurium
Cytochrome P450 1A2 = target: T7, Cytochrome P450 1A2 (Homo sapiens, UniProt P05177); assay: Inhibition of human CYP1A2; type: ADME
T7 sequence (P05177 whole entry): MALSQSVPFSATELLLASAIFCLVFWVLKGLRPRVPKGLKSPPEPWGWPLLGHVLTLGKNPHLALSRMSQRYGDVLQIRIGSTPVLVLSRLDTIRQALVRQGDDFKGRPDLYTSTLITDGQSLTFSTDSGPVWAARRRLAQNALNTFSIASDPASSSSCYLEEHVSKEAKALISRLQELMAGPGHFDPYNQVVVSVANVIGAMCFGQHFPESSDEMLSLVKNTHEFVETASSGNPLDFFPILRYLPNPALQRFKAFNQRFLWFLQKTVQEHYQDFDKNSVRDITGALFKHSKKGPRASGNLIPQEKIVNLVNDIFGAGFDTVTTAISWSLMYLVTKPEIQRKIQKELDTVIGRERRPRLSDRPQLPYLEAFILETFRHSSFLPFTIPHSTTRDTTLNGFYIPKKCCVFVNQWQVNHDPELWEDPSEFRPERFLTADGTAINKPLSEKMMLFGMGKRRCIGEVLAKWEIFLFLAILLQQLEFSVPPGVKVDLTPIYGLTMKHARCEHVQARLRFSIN

Mus musculus [17] = assay: Effect on incorporation of glycerol-d8 into triolein in wild type mouse by measuring atom percent excess at 200 mg/kg, po dosed 1 hr before of 100 mg/kg, iv glycerol-d8 and measured 30 mins post glycerol-d8 dosing by LC-MS method; type: functional, organism-based; method in brief: as §3
Mus musculus [18] = assay: as §2, with “dosing and co-treated with 30 mg/kg for DGAT1 inhibitor-12 and 10 mg/kg for DGAT2 inhibitor-13” for “dosing”; type: functional, organism-based; method in brief: as §1
[19] = Genotoxicity in micronucleus (unknown origin) by micronucleus assay
Hepatocyte = assay: Drug metabolism in human hepatocytes assessed as compound oxidation; type: ADME, cell-based
Cytochrome P450 2C9 [20] = target: T6, Cytochrome P450 2C9; assay: Drug metabolism in human hepatocytes assessed as CYP2C9-mediated compound oxidation; type: ADME, cell-based, Hepatocyte

Chain of CYP2C9 (P11712 whole entry): as the sequence (P11712 whole entry) above

Compound | inhibition at 3 µM (CYP2C9) [%] | logD [1] | IC50 [2] [µM] | inhibition at 3 µM (CYP2C8) [%] | IC50 [3] [µM] | Papp [4] [×10⁻⁶ cm/s] | microsomal CLint [5] [µL/min/mg] | also measured
COc1cccc(CC(=O)N2Cc3ccc(S(=O)(=O)NCCc4cccc(F)c4)cc3C2)c1 | 35 | 3.6 | 31 | 29 | > 40 | 8 | > 320 | 
COc1cccc(CC(=O)N2Cc3ccc(S(=O)(=O)Nc4cnn(C5CC(F)(F)C5)n4)cc3C2)c1 |  | 1.5 |  |  |  | 7 | < 8 | 
COc1cccc(CC(=O)N2Cc3ccc(S(=O)(=O)Nc4cnn(C5CCC5)n4)cc3C2)c1 |  | 1.7 | > 50 |  | > 100 | 12 | 22 | Activity (HepG2): Non-toxic; Activity (Mus musculus [6]): inactive; inhibition (INH) (Cytochrome P450 3A4): Not Active; inhibition (Mus musculus [7]): inactive; Cmax [8]: 9300 ng/mL; AUC(0-t) [9]: 27000 ng·h/mL; inhibition (INH) (Cytochrome P450 2D6): Not Active; inhibition (INH) (Cytochrome P450 2C8): Not Active; bioavailability [10]: 74%; IC50 [11]: 4 µM; half-life [12]: 1.4 h; clearance [13]: 1.4 mL/min/kg; inhibition (INH) [14]: Not Active; inhibition (INH) (Cytochrome P450 2C9 [15]): Not Active; Vd [16]: 0.17 L/kg; Activity (Salmonella typhimurium): Non-toxic; inhibition (INH) (Cytochrome P450 1A2): Not Active; Activity (Mus musculus [17]): inactive; inhibition (Mus musculus [18]): Active; Activity [19]: Non-toxic

Now from value to molecule, other results behind:

inhibition at 3 µM (CYP2C9) [%] | logD [1] | IC50 [2] [µM] | inhibition at 3 µM (CYP2C8) [%] | IC50 [3] [µM] | Papp [4] [×10⁻⁶ cm/s] | microsomal CLint [5] [µL/min/mg] | Compound | also measured
 | 1.4 |  |  |  | 25 | < 8 | COc1cccc(CC(=O)N2Cc3ccc(S(=O)(=O)Nc4cnn(C(C)C)n4)cc3C2)c1 | 
88 | 2.3 |  | 48 |  | 15 | 273 | COc1cccc(CC(=O)N2Cc3ccc(S(=O)(=O)Nc4cnn(-c5ccccc5)n4)cc3C2)c1 | Drug metabolism (Hepatocyte): metabolite_detected; Drug metabolism (Cytochrome P450 2C9 [20]): metabolite_detected
